In ChEMBL document CHEMBL3244078, “Synthesis and antihypertensive activity of novel 3-hydrazino-5-phenyl-1,2,4-triazines” (J Med Chem, 1979):
Activity calls are given as the source filed them. The calls are words filed in the database; no cut-off is given here.

Experiments:
Rattus norvegicus [1] = assay: Antihypertensive activity in spontaneously hypertensive rat assessed as drop in mean systolic blood pressure at 100 mg/kg, po after 4 hrs by tail cuff method relative to vehicle-treated control; format: functional, Artery
Rattus norvegicus [2] = assay: Antihypertensive activity in spontaneously hypertensive rat assessed as drop in mean systolic blood pressure at 100 mg/kg, po after 24 hrs by tail cuff method relative to vehicle-treated control; format: functional, Artery
Rattus norvegicus [3] = assay: Antihypertensive activity in spontaneously hypertensive rat assessed as drop in mean systolic blood pressure at 100 mg/kg, po followed by second dosing at 24 hrs measured after 28 hrs by tail cuff method relative to vehicle-treated control; format: functional, Artery
Rattus norvegicus [4] = assay: Antihypertensive activity in spontaneously hypertensive rat assessed as drop in mean systolic blood pressure at 100 mg/kg, po followed by second dosing at 24 hrs measured after 48 hrs by tail cuff method relative to vehicle-treated control; format: functional, Artery
[5] = Toxicity in ip dosed CF-1 mouse after 48 hrs; conditions: in vivo
Rattus norvegicus [6] = assay: Antihypertensive activity in spontaneously hypertensive rat assessed as drop in mean systolic blood pressure at 30 mg/kg, po after 4 hrs by tail cuff method relative to vehicle-treated control; format: functional, Artery
In short: (§1)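 Dose-response run of the primary SHR protocol: rats aged 12–16 weeks, systolic BP of 170 mmHg or greater, five per dose. Oral doses of 100, 30, 10 and 3 mg/kg in 0.25% methylcellulose, redosed immediately after the 24-h reading. Tail-cuff systolic BP read predose and at 4, 24, 28 and 48 h. Mean drop from predose; Student's t test, p < 0.05.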

Rattus norvegicus [7] = assay: Antihypertensive activity in spontaneously hypertensive rat assessed as drop in mean systolic blood pressure at 30 mg/kg, po after 24 hrs by tail cuff method relative to vehicle-treated control; format: functional, Artery; in short: as §1
Rattus norvegicus [8] = assay: Antihypertensive activity in spontaneously hypertensive rat assessed as drop in mean systolic blood pressure at 30 mg/kg, po followed by second dosing at 24 hrs measured after 28 hrs by tail cuff method relative to vehicle-treated control; format: functional, Artery; in short: as §1
Rattus norvegicus [9] = assay: Antihypertensive activity in spontaneously hypertensive rat assessed as drop in mean systolic blood pressure at 30 mg/kg, po followed by second dosing at 24 hrs measured after 48 hrs by tail cuff method relative to vehicle-treated control; format: functional, Artery; in short: as §1
Rattus norvegicus [10] = assay: Antihypertensive activity in spontaneously hypertensive rat assessed as drop in mean systolic blood pressure at 10 mg/kg, po after 4 hrs by tail cuff method relative to vehicle-treated control; format: functional; conditions: Artery; in short: as §1
Rattus norvegicus [11] = assay: Antihypertensive activity in spontaneously hypertensive rat assessed as drop in mean systolic blood pressure at 10 mg/kg, po after 24 hrs by tail cuff method relative to vehicle-treated control; format: functional; conditions: Artery; in short: as §1
Rattus norvegicus [12] = assay: Antihypertensive activity in spontaneously hypertensive rat assessed as drop in mean systolic blood pressure at 10 mg/kg, po followed by second dosing at 24 hrs measured after 28 hrs by tail cuff method relative to vehicle-treated control; format: functional; conditions: Artery; in short: as §1
Rattus norvegicus [13] = assay: Antihypertensive activity in spontaneously hypertensive rat assessed as drop in mean systolic blood pressure at 10 mg/kg, po followed by second dosing at 24 hrs measured after 48 hrs by tail cuff method relative to vehicle-treated control; format: functional; conditions: Artery; in short: as §1
Rattus norvegicus [14] = assay: Antihypertensive activity in spontaneously hypertensive rat assessed as mean heart rate at 100 mg/kg, po after 4 hrs by tail cuff method relative to vehicle-treated control; format: functional
In short: (§2)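 Heart rate by biotachometer in the SHR dose-response protocol: five rats per dose, oral doses of 100, 30, 10 and 3 mg/kg in 0.25% methylcellulose, second dose right after the 24-h reading. Mean heart rate recorded predose and at 4, 24, 28 and 48 h.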

Rattus norvegicus [15] = assay: Antihypertensive activity in spontaneously hypertensive rat assessed as mean heart rate at 100 mg/kg, po after 24 hrs by tail cuff method relative to vehicle-treated control; format: functional; in short: as §2
Rattus norvegicus [16] = assay: Antihypertensive activity in spontaneously hypertensive rat assessed as mean heart rate at 100 mg/kg, po followed by second dosing at 24 hrs measured after 28 hrs by tail cuff method relative to vehicle-treated control; format: functional; in short: as §2
Rattus norvegicus [17] = assay: Antihypertensive activity in spontaneously hypertensive rat assessed as mean heart rate at 100 mg/kg, po followed by second dosing at 24 hrs measured after 48 hrs by tail cuff method relative to vehicle-treated control; format: functional; in short: as §2
Rattus norvegicus [18] = assay: Antihypertensive activity in spontaneously hypertensive rat assessed as mean heart rate at 30 mg/kg, po after 4 hrs by tail cuff method relative to vehicle-treated control; format: functional; in short: as §2
Rattus norvegicus [19] = assay: Antihypertensive activity in spontaneously hypertensive rat assessed as mean heart rate at 30 mg/kg, po after 24 hrs by tail cuff method relative to vehicle-treated control; format: functional; in short: as §2
Rattus norvegicus [20] = assay: Antihypertensive activity in spontaneously hypertensive rat assessed as mean heart rate at 30 mg/kg, po followed by second dosing at 24 hrs measured after 28 hrs by tail cuff method relative to vehicle-treated control; format: functional; in short: as §2
Rattus norvegicus [21] = assay: Antihypertensive activity in spontaneously hypertensive rat assessed as mean heart rate at 30 mg/kg, po followed by second dosing at 24 hrs measured after 48 hrs by tail cuff method relative to vehicle-treated control; format: functional; in short: as §2
Rattus norvegicus [22] = assay: Antihypertensive activity in spontaneously hypertensive rat assessed as mean heart rate at 10 mg/kg, po after 4 hrs by tail cuff method relative to vehicle-treated control; format: functional; in short: as §2
Rattus norvegicus [23] = assay: Antihypertensive activity in spontaneously hypertensive rat assessed as mean heart rate at 10 mg/kg, po after 24 hrs by tail cuff method relative to vehicle-treated control; format: functional; in short: as §2
Rattus norvegicus [24] = assay: Antihypertensive activity in spontaneously hypertensive rat assessed as mean heart rate at 10 mg/kg, po followed by second dosing at 24 hrs measured after 28 hrs by tail cuff method relative to vehicle-treated control; format: functional; in short: as §2
Rattus norvegicus [25] = assay: Antihypertensive activity in spontaneously hypertensive rat assessed as mean heart rate at 10 mg/kg, po followed by second dosing at 24 hrs measured after 48 hrs by tail cuff method relative to vehicle-treated control; format: functional; in short: as §2
Rattus norvegicus [26] = assay: Antihypertensive activity in spontaneously hypertensive rat assessed as mean heart rate at 3 mg/kg, po after 4 hrs by tail cuff method relative to vehicle-treated control; format: functional; in short: as §2
Rattus norvegicus [27] = assay: Antihypertensive activity in spontaneously hypertensive rat assessed as mean heart rate at 3 mg/kg, po after 24 hrs by tail cuff method relative to vehicle-treated control; format: functional; in short: as §2
Rattus norvegicus [28] = assay: Antihypertensive activity in spontaneously hypertensive rat assessed as mean heart rate at 3 mg/kg, po followed by second dosing at 24 hrs measured after 28 hrs by tail cuff method relative to vehicle-treated control; format: functional; in short: as §2
Rattus norvegicus [29] = assay: Antihypertensive activity in spontaneously hypertensive rat assessed as mean heart rate at 3 mg/kg, po followed by second dosing at 24 hrs measured after 48 hrs by tail cuff method relative to vehicle-treated control; format: functional; in short: as §2
Rattus norvegicus [30] = assay: Antihypertensive activity in spontaneously hypertensive rat assessed as drop in mean systolic blood pressure at 50 mg/kg, po after 4 hrs by tail cuff method relative to vehicle-treated control; format: functional, Artery
In short: (§3)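 Spontaneously hypertensive rats aged 12–16 weeks with systolic BP of 170 mmHg or greater, in groups of five. Dosed po as a solution or suspension in 0.25% methylcellulose at 5 mL/kg, with a second dose right after the 24-h reading. Tail-cuff systolic BP (capacitance transducer) was read predose as control, then at 4, 24, 28 and 48 h. Mean drop from predose; Student's t test, p < 0.05.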

Rattus norvegicus [31] = assay: Antihypertensive activity in spontaneously hypertensive rat assessed as drop in mean systolic blood pressure at 50 mg/kg, po after 24 hrs by tail cuff method relative to vehicle-treated control; format: functional, Artery; in short: as §3
Rattus norvegicus [32] = assay: Antihypertensive activity in spontaneously hypertensive rat assessed as drop in mean systolic blood pressure at 50 mg/kg, po followed by second dosing at 24 hrs measured after 28 hrs by tail cuff method relative to vehicle-treated control; format: functional, Artery; in short: as §3
Rattus norvegicus [33] = assay: Antihypertensive activity in spontaneously hypertensive rat assessed as drop in mean systolic blood pressure at 50 mg/kg, po followed by second dosing at 24 hrs measured after 48 hrs by tail cuff method relative to vehicle-treated control; format: functional, Artery; in short: as §3

Row | SMILES | Activity (Rattus norvegicus [1]) [mmHg] | Activity (Rattus norvegicus [2]) [mmHg] | Activity (Rattus norvegicus [3]) [mmHg] | Activity (Rattus norvegicus [4]) [mmHg] | LD50 at 48 h [5] [mg/kg] | Activity (Rattus norvegicus [6]) [mmHg] | Activity (Rattus norvegicus [7]) [mmHg] | Activity (Rattus norvegicus [8]) [mmHg] | Activity (Rattus norvegicus [9]) [mmHg] | Activity (Rattus norvegicus [10]) | Activity (Rattus norvegicus [11]) | Activity (Rattus norvegicus [12]) | Activity (Rattus norvegicus [13]) | Activity (Rattus norvegicus [14]) [bpm] | Activity (Rattus norvegicus [15]) [bpm] | Activity (Rattus norvegicus [16]) [bpm] | Activity (Rattus norvegicus [17]) [bpm] | Activity (Rattus norvegicus [18]) [bpm] | Activity (Rattus norvegicus [19]) [bpm] | Activity (Rattus norvegicus [20]) [bpm] | further results
1 | Cl.O.O=C(NNc1nncc(-c2ccccc2)n1)C12CC3CC(CC(C3)C1)C2 | 42 | 70 | 46 | 35 | > 300 | 20 | 12 | 18 | 11 | inactive | inactive | inactive | inactive | 446 | 428 | 442 | 458 | 410 | 412 | 380 | Activity (Rattus norvegicus [21]): 392 bpm; Activity (Rattus norvegicus [22]): 468 bpm; Activity (Rattus norvegicus [23]): 446 bpm; Activity (Rattus norvegicus [24]): 428 bpm; Activity (Rattus norvegicus [25]): 422 bpm; Activity (Rattus norvegicus [26]): 445 bpm; Activity (Rattus norvegicus [27]): 420 bpm; Activity (Rattus norvegicus [28]): 418 bpm; Activity (Rattus norvegicus [29]): 426 bpm
2 | NNc1nncc(-c2ccccc2)n1 |  |  |  |  | 56 |  |  |  |  |  |  |  |  |  |  |  |  |  |  |  | Activity (Rattus norvegicus [30]): 30 mmHg; Activity (Rattus norvegicus [31]): 43 mmHg; Activity (Rattus norvegicus [32]): 58 mmHg; Activity (Rattus norvegicus [33]): 60 mmHg
3 | CC(=O)NNc1nncc(-c2cccc(Cl)c2)n1 | 20 | 23 | 50 | 55 | > 300 | 16 | 14 | 19 | 19 | inactive | inactive | inactive | inactive | 478 | 482 | 482 | 490 | 400 | 438 | 460 | Activity (Rattus norvegicus [21]): 462 bpm; Activity (Rattus norvegicus [22]): 458 bpm; Activity (Rattus norvegicus [23]): 460 bpm; Activity (Rattus norvegicus [24]): 448 bpm; Activity (Rattus norvegicus [25]): 448 bpm; Activity (Rattus norvegicus [26]): 422 bpm; Activity (Rattus norvegicus [27]): 430 bpm; Activity (Rattus norvegicus [28]): 436 bpm; Activity (Rattus norvegicus [29]): 442 bpm
